# Bioassay records (PubChem BioAssay)
# WT yeast gro inh = growth inhibition of WT yeast, mitochondrial fusion screen; 2.1% of 190,000 active; mitochondrial fusion phenotypic screen, WT strain; AID 1362; inhibition, % at 10 µM; in the data active = inhibition above about 58%; tested in S. cerevisiae
# Rad51 HR inh = blocks human Rad51 in homologous recombination; Q06609; hRad51 DNA strand exchange, fluorescence dequenching; inhibition, % at 10 µM; 0.085% of 200,000 active; AID 1385;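 active = inhibition above 40% at the single screening dose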
#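 material = hRad51 filaments on single-stranded DNA | reagent = Donor/quencher-labelled 47-bp dsDNA substrate | compound = 10 µM final, single point | schedule = strand-exchange reaction 15 min at room temperature | measured by = fluorescein emission 520 nm, excitation 485 nm | read-out basis = % inhibition versus plate control and blank means | benchmarks = plate controls and plate blanks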
# Insulin prom up = MIN6 insulin promoter up-regulation; MIN6 insulin promoter-GFP reporter, high-content imaging; stronger effect = higher value; z-score at 5 µM; 0.3% of 190,000 active; AID 1625;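 active = z-score above 3 at 5 µM with at least 500 cells counted in the well; inconclusive = wells under 500 cells, flagged as cytotoxic or low count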
# SKKanGAS inh = SKKanGAS growth inhibition. inhibition, % at 7.5 µM. AID 1662. S. pyogenes SKKanGAS, kanamycin growth, BacTiter-Glo, 6 h. 1.3% of 300,000 active;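 active = mean replicate score, as percent of positive control median, at least 50; inconclusive = mean below 50 but one replicate at or above 50; inactive = mean and every replicate below 50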;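 note: strain carries kanamycin resistance gene driven by streptokinase promoter and grows in 40 µg/ml kanamycin; loss of luminescence reflects streptokinase promoter inhibition or plain growth inhibition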
# KCC2 mod = modulates chloride dependent transport by human KCC2 | Q9H2X9 | KCC2 cells, thallium flux FluoZin-2 fluorescence | B-score of Tl+ flux slope (higher = more flux/activation; lower = inhibition) at 10 µM | 2.2% of 190,000 active | AID 1456;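 active = thallium flux slope and its plate-corrected score both differing from the plate sample mean at a set confidence after two filtering rounds, in either direction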;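 note: slope of fluorescence scaled to starting intensity during 10 to 20 s after thallium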
# Target sequence (Q9H2X9 whole entry, looked up): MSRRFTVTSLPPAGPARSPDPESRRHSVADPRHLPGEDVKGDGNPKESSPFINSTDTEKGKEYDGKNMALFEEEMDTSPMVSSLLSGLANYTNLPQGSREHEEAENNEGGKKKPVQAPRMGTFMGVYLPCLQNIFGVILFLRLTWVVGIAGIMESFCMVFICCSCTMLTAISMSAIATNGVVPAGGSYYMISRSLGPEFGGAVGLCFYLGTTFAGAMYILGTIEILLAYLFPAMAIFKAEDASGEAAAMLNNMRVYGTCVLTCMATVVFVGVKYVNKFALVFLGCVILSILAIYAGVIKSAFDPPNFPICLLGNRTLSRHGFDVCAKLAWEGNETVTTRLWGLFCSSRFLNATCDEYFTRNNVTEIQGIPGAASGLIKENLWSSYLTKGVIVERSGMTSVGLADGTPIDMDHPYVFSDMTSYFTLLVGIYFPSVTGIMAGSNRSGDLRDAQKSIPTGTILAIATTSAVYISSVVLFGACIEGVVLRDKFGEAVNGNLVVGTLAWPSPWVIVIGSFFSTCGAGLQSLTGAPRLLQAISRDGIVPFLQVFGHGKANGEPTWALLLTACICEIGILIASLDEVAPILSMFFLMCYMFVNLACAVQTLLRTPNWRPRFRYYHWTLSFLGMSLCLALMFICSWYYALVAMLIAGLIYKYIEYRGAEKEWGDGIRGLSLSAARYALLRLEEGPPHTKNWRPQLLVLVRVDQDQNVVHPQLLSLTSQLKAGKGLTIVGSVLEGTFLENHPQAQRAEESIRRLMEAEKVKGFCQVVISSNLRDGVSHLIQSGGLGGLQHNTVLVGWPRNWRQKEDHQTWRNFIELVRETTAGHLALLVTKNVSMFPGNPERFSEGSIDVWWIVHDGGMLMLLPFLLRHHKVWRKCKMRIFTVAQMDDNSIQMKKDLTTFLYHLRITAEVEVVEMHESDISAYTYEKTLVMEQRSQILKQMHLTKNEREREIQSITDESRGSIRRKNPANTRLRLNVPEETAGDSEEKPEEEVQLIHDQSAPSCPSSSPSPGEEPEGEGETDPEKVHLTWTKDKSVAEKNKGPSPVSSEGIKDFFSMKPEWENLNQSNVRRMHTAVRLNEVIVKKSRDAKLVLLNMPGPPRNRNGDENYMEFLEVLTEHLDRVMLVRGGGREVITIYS
# Autophagy mod = alters autophagy in cells; MEF GFP-LC3 puncta imaging; test concentration mostly 10 µM; calls only at 10 µM (by protocol); 0.98% of 190,000 active;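 active = percentage of spot-positive cells more than 3 SD above its plate mean, without a fluorescence outlier flag or 80% toxicity; inconclusive = no clear call, values can overlap the other calls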
# Numbers stand for hits; - = inactive; ? = inconclusive; . = no result shown; + = active, no number. Only some compounds are listed: those with a hit (about 4.2% of all), similar ones and a draw of the others.
SMILES,WT yeast gro inh,Rad51 HR inh,Insulin prom up,SKKanGAS inh,KCC2 mod,Autophagy mod
O=C(Nc1nc2cc3c(cc2s1)OCO3)c1ccco1,.,.,-,-,-,.
CC(C)C1OC(c2cccc(NC(=O)c3cccs3)c2)OCC1(C)C (centres undefined),69,-,-,-,-,-
O=C(N/N=C/c1cccc(F)c1)c1c(O)c2ccccc2[nH]c1=O,-,-,-,92,-,-
COC(=O)/C=C/c1ccc(OC(=O)OC)c(OC(=O)OC)c1,-,-,.,-,-,-
COc1ccc(NC(=S)N2c3ccccc3CC2C)cc1OC (centres undefined),-,-,-,-,-,-
O=C(Nc1ccccc1Oc1ccccc1)C1CCCC1,-,-,-,-,-,-
COc1cccc(/C=N/NC(=O)c2ccoc2C)c1O,.,.,-,77.2,-,.
COC(=O)NNC(=O)COc1ccccc1C,-,-,-,-,-,-
O=C(O)CCCn1c(O)c(C=C2N=c3ccccc3=N2)sc1=S,.,-,-,-,-,.
CC(C)(C)NC(=O)C(c1ccco1)N(C(=O)Cn1nnc(-c2ccc(F)cc2)n1)c1ccccc1F (centres undefined),62.8,-,-,-,-,-
COc1cccc(-c2nc(OC(C)C)c3ccccc3n2)c1,61,-,-,-,-,-
COc1cccc(-c2coc3c(C)c4oc(=O)c(CCC(=O)O)c(C)c4cc23)c1,.,.,.,51,.,.
O=C(NC(=S)Nc1cccc(Cl)c1N1CCCC1)c1ccc(-c2cccc([N+](=O)[O-])c2)o1,-,-,-,-,2.97,-
CCN(CC)c1nc(-c2ccccn2)nc(-c2ccccc2)c1C#N,79.6,-,-,-,-,-
O=C(CSc1nc2ccccc2o1)Nc1nc(-c2ccccc2)cs1,63,-,-,-,-,-
CC(C(=O)NC1C(=O)N2C(C(=O)O)=C(CSc3nnnn3C)CSC12)n1cc(Cl)cn1 (centres undefined),-,-,-,105,-,-
CCOc1ccccc1NC1=C(Cl)C(=O)N(c2ccccc2)C1=O,-,-,-,-,-,-
CC1=C(C(=O)O)N2C(=O)C(NC(=O)c3nn(C)cc3Cl)C2SC1 (centres undefined),-,-,.,-,.,-
Brc1ccc(Oc2nsnc2N2CCOCC2)cc1,-,-,3.9,-,.,-
COc1ccccc1CC(=O)NCc1nn(-c2ccccc2)nc1C,.,-,-,-,-,.
Cc1ccc(C(=O)NNC2=Nc3cccc4cccc2c34)cc1,-,-,-,58.0,-,-
C=CCN1C(=O)/C(=c2\sc3nc(=O)c(Cc4ccccc4Cl)nn3c2=O)c2ccccc21,.,-,-,-,.,.
Nc1c(-c2ccccc2)c(CSc2nc3ccccc3[nH]2)nn1-c1ccc(Cl)cc1,72,-,-,-,-,-
Cc1cc(C)nc(Nc2n[nH]c(-c3ccc(C(C)(C)C)cc3)n2)n1,-,-,.,-,-,-
COc1cccc(C2C(C(=O)c3cccs3)=C(O)C(=O)N2CCN2CCOCC2)c1OC (centres undefined),.,.,.,-,.,.
SMILES,WT yeast gro inh,Rad51 HR inh,Insulin prom up,SKKanGAS inh,KCC2 mod,Autophagy mod
Clc1ccccc1-c1ccc(CN2CCN(c3ccccc3)CC2)o1,65.8,.,.,-,-,-
CCOC(=O)/C(=N\Nc1ccc(Cl)cc1)c1csc(Nc2ccccc2)n1,-,-,-,72.6,-,-
CC1C(=O)CC(c2ccccc2)N(C)C1c1ccccc1 (centres undefined),-,-,-,-,-,-
Cc1cccc(C(=O)NC(=S)NCc2ccccc2)c1,.,.,.,-,.,.
CCCNC(=O)/C=C/C(=O)O,-,-,.,-,-,-
O=C(/C=C/c1cccs1)N1CCN(c2ccc(O)cc2)CC1,-,41,-,-,-,-
CCC(C)(C)c1ccc2c(c1)C(=O)c1ccccc1C2=O,75.7,-,-,-,-,-
CCOc1cc(C2c3c(oc4cc(C)c(Cl)cc4c3=O)C(=O)N2Cc2ccco2)ccc1O (centres undefined),-,-,-,-,.,+
Cc1oc2ccc(OC(=O)c3cccs3)cc2c1C(=O)OC(C)C,70.5,-,-,-,-,-
CCn1c(O)c(C2=c3ccccc3=NC2=O)c2cc(Br)ccc21,72,-,-,-,-,-
COc1ccc(C(=O)O/N=C(\C)c2ccccc2)cc1,75,-,.,-,-,-
COc1ccc(Nc2nc(S(=O)(=O)c3ccc(C)cc3)c(Cl)s2)cc1,-,-,-,-,-,-
COCc1ccc(C(=O)NC2CCCc3c2cnn3-c2ccc(C)c(C)c2)o1 (centres undefined),.,.,.,-,.,.
COCCNC(=S)N/N=C(\C)c1ccc(Cl)c(Cl)c1Cl,-,-,-,-,-,-
COc1cccc(NC(=O)Cn2c(-c3cncs3)nc3ccccc32)c1,-,.,5.3,-,.,-
